From PubChem
RORA inh = inhibitors of human nuclear receptor RORA; AID 561; 65,000 tested, 0.43% active; CHO-K1 Gal4-RORA LBD luciferase reporter, luminescence; inhibition, % at 10 µM; P35398;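 active = inhibition above the mean of all tested compounds plus 3 SD, cut at about 52% in these data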
Target sequence (P35398 whole entry, looked up, the tested form may be a part): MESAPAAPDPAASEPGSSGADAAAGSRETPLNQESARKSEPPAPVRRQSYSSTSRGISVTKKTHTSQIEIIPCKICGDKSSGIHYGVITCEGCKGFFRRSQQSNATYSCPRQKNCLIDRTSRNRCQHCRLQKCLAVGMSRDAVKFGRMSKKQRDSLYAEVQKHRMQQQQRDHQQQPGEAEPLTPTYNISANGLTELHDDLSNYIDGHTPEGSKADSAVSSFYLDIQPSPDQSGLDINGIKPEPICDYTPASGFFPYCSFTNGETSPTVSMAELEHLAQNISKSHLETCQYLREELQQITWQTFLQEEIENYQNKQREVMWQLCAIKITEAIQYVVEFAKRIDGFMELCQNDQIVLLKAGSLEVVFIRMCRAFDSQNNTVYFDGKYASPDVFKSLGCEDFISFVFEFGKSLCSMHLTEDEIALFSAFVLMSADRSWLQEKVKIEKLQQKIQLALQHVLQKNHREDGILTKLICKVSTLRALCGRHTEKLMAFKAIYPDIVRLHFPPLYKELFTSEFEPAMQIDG
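System: transiently transfected CHO-K1 cells, Gal4-DBD/human RORA-LBD fusion plus 5xGal4-luciferase reporter. Doses: one dose of 10 µM final. Timing: 20 h compound treatment, 37 °C. Measured by: luminescence. Evaluation: % inhibition of basal luciferase versus +RORA/-RORA DMSO controls. Benchmarks: mock-transfected cells as 100%, +RORA DMSO cells as 0%. Replicates: single test per compound.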
Each line names hits and unclear results; the compound was inactive in the other large screens. This is one part of a sample in which hits are shown more often than they occur.

CCCCn1c(SCC(=O)Nc2cc(NC(=O)c3ccco3)ccc2C)nc2ccccc2c1=O	none
c1ccc(-c2nnc(SCc3cn4ccsc4n3)o2)cc1	none
CC(C)Oc1ccc(C2c3c(oc4ccccc4c3=O)C(=O)N2CCCN2CCOCC2)cc1 (configuration not stated)	none
COC(=O)CCP(=O)(O)Cc1ccccc1CP(=O)(O)CCC(=O)OC	none
CCNc1nc(-c2ccc(Cl)cc2)cs1	none
Cc1ccc(CC2(O)CC(C)N(C)CC2C)c(C)c1 (configuration not stated)	none
O=C(NCc1ccco1)Nc1ccc(Br)cc1Cl	none
CCCCn1nnc(NC(=O)CC23CC4CC(CC(C4)C2)C3)n1	none
COc1ccc2cc(CCNC(=O)C3CCCC3)c(=O)[nH]c2c1	none
CCOCCn1c(CN(Cc2ccccc2)Cc2ccccc2)nc2c1c(=O)n(C)c(=O)n2C	none
O=S1(=O)C=C(Sc2nnc(-c3ccccc3)o2)c2ccccc21	RORA inh 80.2
O=C(c1ccc(Br)cc1)C1CCc2occc2C1=O (configuration not stated)	none
CN1CCN(c2ncnc3c2cnn3-c2ccc(Cl)cc2)CC1	none
CCC(=O)Nc1ccc(C(=O)Nc2ccc3c(c2)OCO3)cc1	none
CCN(CC)S(=O)(=O)c1ccc2c(c1)c(=O)c(C(=O)N1CCN(c3ccccc3)CC1)cn2C	none
N#Cc1c(NC(=O)CSc2ncn[nH]2)sc2c1CCCCC2	RORA inh 88
COc1ccc(-n2c(=O)c3ccccc3n(CC(=O)NC3CCCC3)c2=O)c(OC)c1	none
CCN1CCN(Cc2ccc(NC(=O)Nc3ccccc3OC)cc2)CC1	none
Cc1cc(C(=O)OCC(=O)N2C(C)CCCC2C)c(C)o1 (configuration not stated)	none
CC(C)NC(=O)c1cc(=O)n(C)c(=O)n1C	none
O=C(NC(Cc1ccccc1)c1nc2ccccc2[nH]1)C1CC(=O)N(c2ccc3c(c2)OCCO3)C1 (configuration not stated)	none
Cc1cccc(N(Cc2cc3ccccc3[nH]c2=O)C(=O)c2ccco2)c1C	none
O=C(c1ccc(-c2nnc(-c3ccccc3)o2)cc1)N1CCCCCC1	none
COc1ccc(-c2nnc(SCC(=O)NC(C)C)n2CC2CCCO2)cc1OC (configuration not stated)	none
COc1ccc(OC)c(N/C(C)=C/C(=O)c2ccc(C)o2)c1	none
Cc1noc(C)c1COC(=O)c1cccc(S(=O)(=O)N2c3ccccc3CC2C)c1 (configuration not stated)	none
N#CNC1=NCN(Cc2ccccc2)CN1	none
CCOC(=O)C1CCN(S(=O)(=O)C(F)(F)c2nc3ccccc3s2)CC1	none
COc1ccc(C(NC(=O)C(C)(C)C)NC(=O)C(C)(C)C)cc1	none
COc1cc(/C=N/O)ccc1OCc1ccc(C(=O)O)cc1	RORA inh 89
Cc1ccc(C)c(-n2c(Cc3cc(=O)[nH]c(=O)[nH]3)nnc2SCC(=O)NCC2CCCO2)c1 (configuration not stated)	none
O=C(CCNS(=O)(=O)c1cccc2nsnc12)N1CC(=O)N(CCc2ccccc2)C(=O)C1	none
CCn1c(-c2ccc(N(C)C)cc2)nc2ccccc21	none
O=C(/C=C/Nc1ccc(F)c(Cl)c1)c1ccco1	none
CCCCNc1cc(C)nc(NCc2ccccc2)n1	RORA inh 57
COc1cc(NC(=O)CSc2nc(C)cs2)cc(OC)c1	none
Cc1cnc(-c2nnc(N(C)C(=O)c3cnccn3)s2)cn1	none
CC(C)Cn1cc(C(=O)NCc2cccs2)c2c3ccccc3n(C)c2c1=O	none
Clc1ccc(-n2ncc3c(NCC4CCCO4)ncnc32)cc1 (configuration not stated)	none
c1ccc(-n2nc3c(ccc4cnnc43)[nH]2)cc1	none
COc1ccc(/C=N\n2nnc3ccccc32)cc1	RORA inh 74.4
Cc1noc(C(=O)Nc2ccc3c(c2)OCO3)c1Cl	none
COC(=O)c1c(-c2cccs2)csc1NC(=O)c1cccnc1	none
COc1ccccc1CNC(=O)C1COc2ccccc2O1 (configuration not stated)	none
Cc1ccnc(NC(=O)Nc2ccc(F)cc2)c1	none
OC1CCCCC1Sc1nc2ccccc2s1 (configuration not stated)	none
CC(=O)CC1OC(=O)C(Br)=C1NCc1ccccc1 (configuration not stated)	RORA inh 62.8
CS(=O)(=O)c1ccc2nc(NC(=O)c3ccco3)sc2c1	none
CC1(C)COCN1S(=O)(=O)c1ccc(C(=O)Nc2nnc(-c3ccc(Cl)s3)o2)cc1	RORA inh 53
CCN1C(=O)NC(c2cccnc2)C(C(=O)OC)=C1C (configuration not stated)	none
CCCCOc1ccc(C2(C)CC(=O)NC2=O)cc1 (configuration not stated)	none
O=C(NC1CCN(Cc2ccccc2)CC1)C1CCCN(S(=O)(=O)c2cccc3nonc23)C1 (configuration not stated)	none
Cc1ccc(-n2ncc3c(N4CCC(C(N)=O)CC4)ncnc32)c(C)c1	none
CC1(C)CC(=O)C(/C=N/c2ncccc2C(=O)O)=C(O)C1	none
CS(=O)(=O)c1nc(-c2ccco2)cc(C(F)(F)F)n1	RORA inh 54.3
CC(C)(C)NC(=O)CSc1nnc(NC(=O)CCn2cnc3ccccc3c2=O)s1	none
Cc1nc(NC(C)c2ccccc2)c2oc3ccccc3c2n1 (configuration not stated)	RORA inh 58
C=CCOC(=O)c1sc(NC(=O)c2ccco2)nc1C	none
Cc1cc(N2CCN(c3nc4ccccc4s3)CC2)n2ncnc2n1	RORA inh 75
CC(=O)N1CCC2(CC1)CC(=O)c1cc(OCC(=O)NCc3ccco3)ccc1O2	none
CCN(Cc1ccccc1)C(=O)CCCOc1ccccc1	none
CCc1ccc(S(=O)(=O)NCc2csc(C)n2)s1	none
CC(C)(C)NC(=O)Cn1c(SCC(=O)NC2CCCCC2)nc2ccccc21	none
O=C(Nc1ccc2c(c1)OCO2)c1cnn2cccnc12	none
CC1CC(C)CN(c2ncnc3c2cnn3-c2ccc(Cl)cc2)C1 (configuration not stated)	none
Cc1nc2ccc(NC(=O)Cc3cccs3)cc2s1	none
c1ccc(-n2ncc3c(N4CCCCC4)ncnc32)cc1	RORA inh 62
CCOC(=O)Cc1csc(NC(=O)CSc2nnc(-c3ccc(OC)cc3)n2C)n1	none
Cc1ccnc(NC(=O)CCCOc2cc(=O)n(C)c3ccccc23)c1	RORA inh 57
C(=N\n1cnnc1)/c1cccc(Oc2ccccc2)c1	none
CCCCC(=O)Nc1ccc(C(=O)N2CCCC(C(=O)OCC)C2)cc1 (configuration not stated)	none
O=C(Nc1ccc(Cl)cn1)c1cccc(F)c1	none
COc1cc(C(=O)NC2=NCCS2)ccc1OCc1c(C)noc1C	none
O=c1oc2ccccc2n1CSc1nc2ccccc2s1	none
COc1cccc(-c2cc(C(F)(F)F)nc(NCc3ccco3)n2)c1	none
CCOC(=O)C1C(C)=CC(=O)CC1c1ccco1 (configuration not stated)	none
O=C(OCCCN1CCCC1)C1(c2ccccc2)CCCC1	none
COCc1nc(-c2ccc(-c3ccccc3)nc2OC)no1	none
Cc1ccc(-c2nc(CS(=O)(=O)CC(=O)N3CC(C)CC(C)C3)c(C)o2)cc1 (configuration not stated)	none
COc1ccc(-c2nc(CSCC(=O)N3CCc4ccccc43)c(C)o2)cc1OC	none
CC1CCCN(c2ncnc3c2cnn3-c2ccccc2)C1 (configuration not stated)	RORA inh 57
CCOC(=O)c1ccc(Oc2cc(C)nc(SC)n2)cc1	none
COC(=O)c1ccc(-c2ccc(CNCC(O)c3ccccc3)o2)cc1 (configuration not stated)	none
COc1ccc(C(=O)NC(=O)Nc2cc(C)ccn2)cc1	RORA inh 70
